A selection: hits, their analogues and other compounds. The true share with any hit is near 2.2%.
Cneo AK release: causes C. neoformans cell lysis | lysis activity, % at 15 µM | hit rate 0.2% among 360,000 | adenylate kinase release luminescence, 4 h; normalised: neutral wells 0, clomiphene wells 100;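 active = mean lysis activity across replicates of at least 80%, whatever share of replicates individually reach that level; inactive = mean lysis activity below 80%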
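Test system: log-phase Cryptococcus neoformans yeast cells. Input: 5 × 10^6 yeast cells/mL. Medium: fresh YPD growth medium. Doses: single dose. Incubation: static 4 h at 37 °C with compound, 1 h detection. Measured by: luminescent adenylate kinase detection reagent. Read-out: signal increase indicating cell lysis. Benchmarks: Clomiphene.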
rRNA inh HTS: selective bacterial rRNA inhibition in E. coli; AID 720706; GFP signal change (wild-type ribosome), % (concentration not given with the values); hit rate 1.6% among 350,000; E. coli WT GFP vs humanized-ribosome RFP mutants, fluorescence, 24 h; hits give low values; DMSO median 0, no signal -100;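 active = significant combined selectivity score with lowered wild-type GFP, culture density cut under 30%, mutant RFP and density less affected; inactive = any of these conditions unmet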
CR mimetic SO: caloric restriction mimetics inhibiting age-related superoxide in yeast. S. cerevisiae aged cells, superoxide DHE fluorescence; hits give low values. superoxide response (% of plate mean), % at 10 µM. hit rate 0.18% among 330,000;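 active = superoxide response under a set limit, about three screen SD below normal, cut at about 65% in these data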;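 note: yeast aged for seven days with compound at 30 °C before DHE staining; 100% = average MFI of all compound-treated wells on the plate with controls excluded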
Mot1-301 SUMO: inhibitors of SUMOylation pathway: yeast Mot1-301 growth rescue; hit rate 1% among 320,000; growth rescue, % at 18.8 µM; S. cerevisiae Mot1-301 growth rescue, ATP luminescence, 38.5C; percent above DMSO median, 100 means doubled;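 active = every valid replicate shows activation above 250% relative to neutral control wells; inactive = the rest, any valid replicate at or below 250%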;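 note: OY570 slx delta 5 strain wells were the positive control but not used for scaling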
PglD inh: PglD (C. jejuni) enzyme inhibition; purified PglD enzyme, DTNB colorimetric CoA detection; inhibition, % at 12.5 µM; hit rate 0.098% among 360,000; in the data active = inhibition above about 16%, passing the limit was not always enough
Yeast Mot1 SUMO: SUMO pathway inhibitors in yeast Mot1-301 growth; growth activity, percent, % at 42 µM; AID 493004; 2,300 tested, under 10 active; S. cerevisiae Mot1-301 galactose growth, ATP luminescence, 24 h; -100 = growth of slx-deleted rescue strain; shares compounds with Mot1-301 SUMO;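 active = Signal drops as the depositor expects, and the fitted half-maximal dose is no more than ten times the top valid tested dose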;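 note: more negative values mean stronger growth rescue toward the control strain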
* = called active by the depositor; . = no result given; + = active, no number; [ ] = dose if it differs, or a comment.

SMILES | Cneo AK release | rRNA inh HTS | CR mimetic SO | Mot1-301 SUMO | PglD inh | Yeast Mot1 SUMO
CC=Cc1ccc2n(c1=O)C[C@@H]1[C@@H](CO)[C@H](C(=O)N(C)C)[C@H]2N1CC1CC1 (mixture of isomers) | -1 | 3 | . | . | 3 | .
O=C(NCCc1cnccn1)C1CCC(=O)N(Cc2ccc(Cl)cc2)C1 (stereo not given) | -1 | 3 | 102 | 523* | 5 | 0
CCCC#Cc1cnc2c(c1)C(=O)N([C@@H](C)CO)C[C@@H](C)[C@@H](CN(C)C(=O)c1ccc(F)cc1)O2 | -1 | 0 | . | . | 1 | .
CCCc1cc(=O)[nH]c(SCC(=O)Nc2ccc(C)c(S(=O)(=O)N3CCCCC3)c2)n1 | 0 | 5 | 107 | -6 | -1 | .
O=C(O)c1ccc(Cl)c(NCc2ccncc2)c1 | -1 | 9 | . | . | 0 | .
CCN1[C@@H]2Cn3c(ccc(-c4cccc(F)c4)c3=O)[C@H]1[C@@H](C(=O)N(C)C)[C@@H]2CO | -6 | 8 | . | . | -1 | .
N#Cc1c2ccc([N+](=O)[O-])cc2[n+]([O-])n1-c1ccccc1 | -2 | 7 | 74 | 384* | 0 | -1
COc1cccc(NC(=O)Nc2ccc3c(c2)C(=O)N(C)C[C@@H](OC)[C@@H](C)CN(C)[C@@H](C)CO3)c1 | -6 | . | . | . | -4 | .
CC(C)CC#Cc1cnc2c(c1)C(=O)N([C@@H](C)CO)C[C@@H](C)[C@H](CN(C)Cc1ccc3c(c1)OCO3)O2 | 0 | 0 | . | . | -1 | .
COCCNC(=O)NC(=O)CSc1nc(C)c(C)c(C)n1 | 2 | 5 | 99 | 494* | 1 | 1
CC1c2[nH]c3ccccc3c2CCN1S(C)(=O)=O (stereo not given) | 4 | . | 101 | -18 | 15 | .
O=C(COC(=O)CSc1ccc(Br)cc1)NCc1ccco1 | -2 | 2 | 103 | -1 | -4 | .
CC(C)c1onc(C(=O)N(C)Cc2ccccc2)c1[N+](=O)[O-] | -1 | 11 | 103 | 726* | 3 | 0
CO[C@H]1CN(C)C(=O)c2cc(NC(=O)Nc3ccccc3)ccc2OC[C@H](C)N(C(=O)CN(C)C)C[C@@H]1C | -2 | -1 | . | . | 2 | .
COc1cccc(CNC(=O)CCCn2nc(C)c3c(C)n(-c4ccccc4)nc3c2=O)c1 | -2 | -6 | 95 | 531* | 11 | 0
COc1ccc(NC(=O)Nc2ccc(OC)cc2)cc1 | 0 | . | 99 | 391* | 12 | 0
COc1ccc(S(=O)(=O)NCC(=O)N(CC(=O)NCc2ccco2)Cc2ccccc2)cc1 | 1 | -2 | 97 | 642* | -3 | 0
C[C@H](CO)N1C[C@H](C)[C@@H](CN(C)S(=O)(=O)c2cccs2)OCCCC[C@H](C)Oc2ccc(NS(=O)(=O)c3cccs3)cc2C1=O | 0 | -8 | . | . | 1 | .
CCCCc1n[nH]c(=S)n1Cc1ccc(C)cc1 | . | . | 102 | + | . | 1
C[C@H](CO)N1C[C@H](C)[C@@H](CN(C)C(=O)Nc2ccccc2C(F)(F)F)OCc2ccccc2-c2ccccc2C1=O | . | 1 | . | . | . | .
C[C@@H]1CN([C@@H](C)CO)C(=O)c2cc(NS(=O)(=O)c3ccc(F)cc3)ccc2O[C@@H](C)CCCCO[C@@H]1CN(C)S(=O)(=O)c1cccs1 | 56 | 3 | . | . | 6 | .
COc1ccc(NC(=S)NC(=O)C2CCC2)cc1 | 36 | . | 95 | 555* | 8 | -1
C=C(C)Cn1c(SCC(=O)N/N=C/c2ccccc2OCC(=O)O)nnc1-c1ccc(Br)cc1 | -6 | -2 | 96 | 572* | -4 | 0
Cn1c(NC(=O)C[n+]2cc(-c3ccc(F)cc3)n3c2CCC3)cc(=O)n(C)c1=O | . | . | 88 | -6 | . | .
COc1ccc2c(c1)OC[C@H]1[C@H]2N2C(=O)c3cc(F)ccc3NC(=O)[C@@]2(C)[C@H]1c1ccccc1 | -2 | 1 | 117 | + | 6 | 0
SMILES | Cneo AK release | rRNA inh HTS | CR mimetic SO | Mot1-301 SUMO | PglD inh | Yeast Mot1 SUMO
CCOC(=O)c1c(C)[nH]c(C=Nc2ccc(OC)cc2)c1O | -8 | . | 96 | -17 | . | .
NC(=O)C1=C[C@@H](c2ccc(Br)cc2)C[C@@H](OCCCCO)O1 | -2 | 3 | 108 | 554* | -2 | 1
CCn1c(=O)n(CC)c2cc(NC(=O)c3ccccc3Cl)ccc21 | -1 | -18 | 95 | 406* | -10 | 2
COc1ccccc1NC(=O)c1nn(C)cc1Br | 10 | . | 102 | 669* | 9 | -1
CC(C)NC(=O)Nc1ccc2c(c1)C(=O)N([C@H](C)CO)C[C@@H](C)[C@H](CN(C)C(=O)c1ccncc1)OCCCC[C@@H](C)O2 | -1 | 1 | . | . | 1 | .
COC(=O)[C@@H]1C[C@@H]2CC[C@@H](O)C[C@@H]2N1Cc1ccc(N2CCN(C)CC2)cc1 | -2 | 5 | 109 | 522* | -1 | 0
COC(=O)C[C@@H]1CC[C@@H]2[C@@H](COc3ccc(NC(=O)NCc4ccccc4)cc3C(=O)N2C)O1 | 3 | 1 | . | . | 0 | .
COc1ccc(CN(C)S(=O)(=O)c2nnc(NC(=O)c3ccc(C)cc3)s2)cc1OC | -2 | 0 | 93 | 466* | -4 | 0
O=C(CCl)N(Cc1cc(=O)[nH]c2ccccc12)c1ccccc1 | . | -1 | 95 | 491* | . | 0
CC(C)N(C(=S)NC1CC2CCC1C2)c1ccccc1 (stereo not given) | 0 | 9 | 92 | 14 | -7 | .
O=C(COC(=O)Cc1ccc(F)cc1)NCCc1ccccc1 | . | 4 | 90 | 10 | . | .
C[C@H](CO)N1C[C@H](C)[C@H](CN(C)C(=O)NC2CCCCC2)Oc2c(NC(=O)c3cnccn3)cccc2C1=O | 2 | 0 | . | . | -1 | .
COc1cccc(-c2ccc3c(c2)O[C@@H](CN(C)Cc2cncnc2)[C@H](C)CN([C@@H](C)CO)S3(=O)=O)c1 | 1 | -4 | . | . | 2 | .
CCC(C)N1C(=O)CN(C2CCCCCC2)C(=O)C1c1ccccc1F (stereo not given) | . | 5 | 115 | 422* | . | -1
COCC(C)n1c(SCC(=O)NNC(=O)c2ccccc2)nc2ccccc2c1=O (stereo not given) | 0 | . | 93 | 439* | -7 | 0
CNC[C@H]1OCCCC[C@H](C)Oc2ccc(NS(=O)(=O)c3ccc(C)cc3)cc2C(=O)N([C@H](C)CO)C[C@@H]1C | -10 | 6 | . | . | 4 | .
N#C[C@H]1[C@H](c2ccc(-c3cccnc3)cc2)[C@@H](CO)N1C(=O)C1CC1 | 5 | 1 | . | . | -2 | .
O=C(NNC(=O)c1ccccc1O)c1ccco1 | . | 22 | 97 | + | . | 0
O=C(CN1CCOCC1)Nc1ccc(OC(F)(F)F)cc1 | 1 | 17 | 97 | 95 | -2 | .
N=c1c2c(n(Cc3ccccc3)c3c1CCC3)CCC2 | 0 | . | 102 | . | -3 | .

High-throughput results as filed in PubChem BioAssay.
